Shown are actives, neighbours in structure and some others; about 1.7% of the full set was active somewhere.
STEP inh = STEP phosphatase inhibitors, primary screen, biochemical, fluorescence intensity, uHTS. recombinant STEP, OMFP fluorogenic substrate. inhibition, % at 20 µM. actives 0.25% (n = 360,000). AID 588621, 2011;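 active means inhibition at 20 µM, scaled per plate between control wells, above about 37%, limit read from the data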
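Assay system: isolated STEP enzyme / Timing: 20 min at room temperature, dark / Doses: 20 µM, 1% DMSO / Technique: fluorescence intensity, excitation 480 nm, emission 540 nm / Reagent: fluorogenic phosphatase substrate OMFP at 25 µM final / Measure: percent inhibition scaled to no-enzyme and uninhibited-enzyme controls, plate-pattern corrected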
DNMT1 block = human DNMT1 methyltransferase inhibitors, primary screen, biochemical, molecular beacon, fluorescence, HinP1I cleavage, uHTS; actives 0.83% (n = 360,000); DNA (cytosine-5)-methyltransferase 1 (Homo sapiens), P26358; inhibition (reported as % activation of signal), % at 10 µM; AID 588458, 2011; in the data active means inhibition above about 50%
Scp1 inh = Scp-1 phosphatase inhibitors, primary screen, biochemical, colorimetric, uHTS; Carboxy-terminal domain RNA polymerase II polypeptide A small phosphatase 1 (Homo …; Recombinant Scp1, phosphopeptide, malachite green phosphate absorbance; inhibition, % at 20 µM; actives 0.88% (n = 340,000);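 active means inhibition above about 50% at 20 µM, limit read from the data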
Target sequence (Q9GZU7 76-261 limits assumed): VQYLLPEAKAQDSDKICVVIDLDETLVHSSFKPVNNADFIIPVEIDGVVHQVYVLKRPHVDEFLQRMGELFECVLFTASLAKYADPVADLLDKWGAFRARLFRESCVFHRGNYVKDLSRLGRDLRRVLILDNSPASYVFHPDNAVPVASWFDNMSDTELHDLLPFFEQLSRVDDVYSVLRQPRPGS
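Test system: SCP-1 catalytic domain; Buffer or medium: Acidic Tris acetate buffer with magnesium and detergent; Also added: Phosphorylated 17-residue peptide substrate; Compound: single 20 µM dose, 1% DMSO; Schedule: enzyme reaction 45 min at room temperature, colour 5 min, stabilisation 30 min; Signal: Phosphate-binding colour reagent, absorbance read at 630 nm.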
LMPTP block = LMPTP phosphatase inhibitors, primary screen, biochemical, fluorescence intensity, uHTS | Low molecular weight phosphotyrosine protein phosphatase (Homo sapiens), P24666 | inhibition, % at 20 µM | AID 651560, 2012 | actives 0.22% (n = 360,000) | recombinant LMPTP-A, OMFP fluorogenic substrate;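 active means compounds that cut the enzyme signal by at least half of the control window in the single-dose screen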
Target sequence (P24666 whole entry, looked up): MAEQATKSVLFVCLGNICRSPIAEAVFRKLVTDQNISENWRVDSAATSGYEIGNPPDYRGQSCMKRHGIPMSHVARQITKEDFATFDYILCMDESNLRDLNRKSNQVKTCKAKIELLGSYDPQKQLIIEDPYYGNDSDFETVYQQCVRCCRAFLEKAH
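Material: LMPTP-A; amount: 0.625 nM enzyme; doses: single 20 µM dose; times: reaction 50 min, room temperature, dark; technique: fluorescence intensity of OMFP turnover product; benchmarks: no-enzyme and uninhibited controls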
SUMO1 PPI mod = modulators of SUMO1 protein-protein interactions, primary screen, biochemical, uHTS. AID 602429, 2012. Small ubiquitin-related modifier 1 (Homo sapiens), P63165. inhibition, % at 20 µM. SUMO1 binding to a labelled peptide, TR-FRET, 1 h. actives 0.33% (n = 360,000); in the data active means inhibition above about 37%
Target sequence (P63165 whole entry, looked up): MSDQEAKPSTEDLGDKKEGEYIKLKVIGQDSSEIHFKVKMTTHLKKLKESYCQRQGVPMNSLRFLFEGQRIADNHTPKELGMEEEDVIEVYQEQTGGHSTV
Hits are given with their value; n = inactive; x = no result shown.

SMILES | STEP inh | DNMT1 block | Scp1 inh | LMPTP block | SUMO1 PPI mod
C/C(N)=C(/C#N)C(=O)COc1ccc(Cl)cc1Cl | n | n | n | n | 61
CCOC(=O)C1CCN(C(=O)Nc2ccc3nc(-c4ccco4)c(-c4ccco4)nc3c2)CC1 | 68 | 113 | 67 | 80 | 106
CCOC(=O)c1ccc(N2C(=O)c3n[nH]c(C)c3C2c2ccccn2)cc1 (stereo not drawn) | n | n | n | n | 41
CCOC(=O)C1=CCN(S(=O)(=O)c2ccccc2F)C1c1ccc(F)cc1 (stereo not drawn) | n | n | x | n | n
COc1ccc(/C=C/C(=O)Oc2cccc(/C=N/NC(=O)Cc3ccc(Br)cc3)c2)cc1 | n | n | n | n | n
CC1CN(S(=O)(=O)c2cccc(C(=O)Nc3ccccc3N3CCCC3)c2)CC(C)O1 (stereo not drawn) | n | n | n | n | n
CN(CCNC(=O)c1c[nH]c2c1ccc1ccccc12)CCNC(=O)c1c[nH]c2c1ccc1ccccc12 | n | n | n | n | n
NC(=O)c1nc[nH]c1C(=O)Nc1cccc(C(F)(F)F)c1 | n | n | n | n | n
Nc1ccc2c(c1)C/C(=C/c1ccco1)C2=O | n | 88.4 | 73.1 | 67.0 | 39.9
O=C(OCC(=O)N1CCCC1)c1cccc(Br)c1 | n | n | n | n | 67
Cc1sc2nc(SCC(=O)N(C)c3ccccc3)n(C)c(=O)c2c1C | n | n | n | n | n
COc1ccc(C(=O)NC(=S)Nc2cccc3ncccc23)cc1[N+](=O)[O-] | n | n | n | n | 56
Cn1cccc1C(=O)OCC(=O)NCc1cccs1 | n | n | n | n | n
Cc1ccc(NC(=O)c2c(C(F)(F)F)nn(C)c2Cl)cc1C | n | n | n | n | n
O=[N+]([O-])c1cc(CN2CCC(O)CC2)ccc1Cl | n | n | n | n | n
Cc1ccc(NC(=O)CN2C(=O)C3CC=C(Cl)CC3C2=O)cc1 (stereo not drawn) | n | n | n | n | n
CCOC(=O)c1c2c(n(-c3ccc(OC)cc3)c1C)C(=O)C(=O)c1ccccc1-2 | n | 86 | n | n | n
COc1ccc(OCC(=O)N/N=C/c2cccn2-c2cccc(C(=O)O)c2)cc1 | n | 52.8 | n | n | n
O=C(O)c1ccc(NC2=C/C(=N/S(=O)(=O)c3cccs3)c3ccccc3C2=O)cc1 | n | 97 | x | n | 65
Cc1cccc(C)c1NC(=O)CSc1nnc(-c2ccco2)c(-c2ccco2)n1 | 39.3 | 115.7 | 77.0 | 56.8 | 50.7
O=C1CCC[C@@H]2Cc3nc4ccc(Cl)cc4cc3[C@@H]3CCN1[C@H]23 | n | n | n | n | n
Nc1c(C(=O)NCc2ccco2)sc2nc3c(cc12)C(=O)CCC3 | n | n | 74.2 | n | n
O=C(CCO)c1ccc(O)cc1 | n | n | 69 | n | n
O=c1oc2ccccc2c2[nH]ccc12 | n | n | n | n | n
Cc1cc(NC(=O)CCC(=O)N(CC(=O)NCC2CCCO2)c2cccc(F)c2)no1 (stereo not drawn) | n | n | n | n | n
SMILES | STEP inh | DNMT1 block | Scp1 inh | LMPTP block | SUMO1 PPI mod
Cc1cccc(C(=O)OCC(=O)c2ccc3c(c2)NC(=O)CO3)c1 | n | n | n | n | n
COc1ccccc1N1C(=O)C=C(Sc2nc(C)cc(C)n2)C1=O | n | n | n | n | n
O=C1/C(=C\c2ccco2)SC(=S)N1Cc1ccccc1 | n | n | n | n | n
Cc1cc(NC(=O)CSc2nc(C)c(C)n2CC(C)C)no1 | n | n | n | n | n
CC1(c2ccccc2)NC(=O)N(CC(=O)N2CCN(S(=O)(=O)c3cccs3)CC2)C1=O (stereo not drawn) | n | n | n | n | n
CCOC(=O)c1ccc(NC(=O)c2c(N)n(Cc3ccccc3)c(=O)[nH]c2=O)cc1 | n | n | n | n | 46
Cn1c(=O)c(NCCO)c2c3c(cccc31)C(=O)c1ccccc1-2 | n | 142 | n | n | n
O=C(NC(=S)Nc1cccc(Cl)c1Cl)C1CC1 | n | n | n | n | n
O=P(O)(Cc1ccccc1)Cc1ccccc1 | n | n | n | n | n

High-throughput results from PubChem.
